ERAP1 inh: inhibitors of human ERAP1 aminopeptidase | Q9NZ08 | recombinant ERAP1, Leu-AMC fluorescence, 60 min | inhibition, % at 10.7 µM | 340,000 compounds, 0.15% hits | AID 652197;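 active = mean replicate inhibition of at least 30%, or all replicates individually reaching that 30% level; inactive = mean below 30% and not every replicate reaching it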;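 also: 0% = neutral control wells and 100% = L-leucinethiol positive control wells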
Rtt109 HAT inh: inhibitors of Candida albicans Rtt109/Vps75 histone acetyltransferase; Q5AAJ8; purified Rtt109/Vps75, ThioGlo CoA-SH fluorescence, 4 h; inhibition, % at 34.9 µM; 330,000 compounds, 0.16% hits; AID 540336;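 active = inhibition of at least 50% in every replicate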
Target sequence (Q5AAJ8 whole entry, looked up): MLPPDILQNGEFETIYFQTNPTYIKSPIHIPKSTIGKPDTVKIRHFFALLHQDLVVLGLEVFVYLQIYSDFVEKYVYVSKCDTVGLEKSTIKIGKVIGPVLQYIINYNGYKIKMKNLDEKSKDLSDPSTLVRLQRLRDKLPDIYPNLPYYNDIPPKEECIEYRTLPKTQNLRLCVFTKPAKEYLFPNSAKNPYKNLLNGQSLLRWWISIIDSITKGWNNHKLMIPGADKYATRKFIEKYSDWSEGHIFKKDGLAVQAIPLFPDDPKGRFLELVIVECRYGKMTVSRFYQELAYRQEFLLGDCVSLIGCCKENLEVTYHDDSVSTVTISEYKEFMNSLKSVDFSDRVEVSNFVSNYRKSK
S100A4 inh HTS: S100A4-myosin IIA interaction inhibition; P26447; S100A4/TAMRA-MyoIIA peptide fluorescence polarization; inhibition, % at 10.7 µM; 360,000 compounds, 0.14% hits;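 active = mean inhibition of at least 70% across replicates, with every replicate also reaching that level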
Target sequence (P26447 whole entry, looked up): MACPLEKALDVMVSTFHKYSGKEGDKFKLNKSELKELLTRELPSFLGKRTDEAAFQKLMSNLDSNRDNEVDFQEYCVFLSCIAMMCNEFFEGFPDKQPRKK
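Test system – S100A4 monomer (human) · Compound – single-point compound testing · Schedule – 5 min incubation before reading · Probe or stimulus – TAMRA-labelled myosin IIA heavy-chain peptide probe, 5 nM · Benchmarks – neutral control DMSO, positive control TFP · Medium – Calcium-containing HEPES buffer, pH 7.2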
PGC1a acetyl inh: PGC1a acetylation modulation, inhibitor mode; U2OS PGC1a acetylation, AlphaScreen anti-acetyl-lysine; with virally co-expressed GCN5 acetyltransferase; inhibition, % at 15.6 µM; 350,000 compounds, 0.17% hits; AID 651687;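 active = every replicate shows inhibition of at least 40%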;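 also: 0% = neutral control wells and 100% = positive control wells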
C2C12 statin: protects C2C12 myotubes from simvastatin toxicity. AID 602340. rescue of ATP level, % at 7.49 µM. 330,000 compounds, 0.78% hits. ATP luminescence, 48 h; scaled: DMSO 0, geranylgeraniol control 100;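 active = mean ATP rescue above about 67%, or every replicate alone reaching that limit, limit read from the data, passing the limit was not always enough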;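 also: myotubes were challenged with 10 µM simvastatin during compound exposure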
* = called active by the depositor; · = no result given; + = active, no number; ! = not active in a repeat. Sampled rows, rich in hits. Any-hit rate of the full collection: about 0.98%.

SMILES	ERAP1 inh	Rtt109 HAT inh	S100A4 inh HTS	PGC1a acetyl inh	C2C12 statin
O=C(NCC(=O)N(c1ccc(Cl)cc1)C(C(=O)NC1CCCC1)c1ccncc1)c1ccco1 (stereo not drawn)	1	3	-1	0	-6
CO[C@H]1CN(C)C(=O)c2cc(NC(=O)c3cccc(Oc4ccccc4)c3)ccc2OC[C@H](C)NC[C@H]1C	·	·	·	-17	-40
O=C(O)C[C@H]1C[C@@H]2c3cc(NS(=O)(=O)c4ccccc4)ccc3O[C@@H]2[C@H](CO)O1	-3	·	-2	10	0
CCc1ccc(CCC(=O)Nc2ccc(Cl)cc2)o1	2	7	5	3	-25
CC(C)CC#Cc1ccc2c(c1)O[C@@H](CN(C)S(C)(=O)=O)[C@H](C)CN([C@@H](C)CO)S2(=O)=O	-1	·	-7	3	-43
C[C@@H]1CCCCO[C@H](CN(C)C(=O)Nc2cccc3ccccc23)[C@H](C)CN([C@@H](C)CO)C(=O)c2cc(NS(=O)(=O)c3ccc(Cl)cc3)ccc2O1	-1	·	5	-12	192*
CCCC(=O)C1=C(O)C(C(=O)OC)C(C)(C)CC1=Nc1ccc(C)cc1 (stereo not drawn)	0	5	4	·	·
Cc1noc(C)c1S(=O)(=O)Nc1ccc2c(c1)C(=O)N([C@H](C)CO)C[C@H](C)[C@@H](CN(C)Cc1ccc(-c3ccccc3)cc1)O2	0	·	1	6	·
C[C@@H]1CN([C@H](C)CO)C(=O)c2cc(NS(=O)(=O)c3cccs3)ccc2O[C@H]1CN(C)Cc1ccc2c(c1)OCO2	-2	·	-14	11	37
COc1ccc(CN(C)C[C@H]2Oc3ccc(NS(=O)(=O)c4ccc(Cl)cc4)cc3CC(=O)N([C@@H](C)CO)C[C@@H]2C)cc1	-1	·	-13	-4	86*
O=C(O)CCSCCC(=O)O	·	-1	10	-2	91*
CC(C)CC#Cc1ccc2c(c1)O[C@H](CN(C)Cc1ccccc1)[C@@H](C)CN([C@H](C)CO)S2(=O)=O	·	·	·	52*	·
CO[C@@H]1CN(C)C(=O)c2cc(NC(=O)C3CC3)ccc2OC[C@H](C)N(C(C)=O)C[C@H]1C	1	·	7	7	5
COc1ccc(S(=O)(=O)NCCC(=O)NCc2ccccc2)cc1	·	-8	·	1	126*
O=C(O)c1cc(S(=O)(=O)Nc2cccc3ccccc23)c(Cl)cc1Cl	-4	-2	-8	2	75*
CO[C@@H]1CN(C)C(=O)c2ccc(NC(C)=O)cc2OC[C@H](C)N(Cc2cc(F)ccc2F)C[C@@H]1C	-2	·	105*	-2	-7
Cc1ccc(S(=O)(=O)Nc2ccc3c(c2)CC(=O)N([C@@H](C)CO)C[C@@H](C)[C@H](CN(C)S(=O)(=O)c2ccc(C)cc2)O3)cc1	-2	·	1	-9	95*
Cc1cc(C)n(/C(=C\N(C)C)C(=O)c2cccc([N+](=O)[O-])c2)n1	-3	-2	4	·	-18
CC(=O)C[C@@H](O)CC(=O)[C@H]1OC(=O)CCCCCc2ccccc21	·	-2	3	-1	8
O=C(c1ccc(CN2CCOCC2)cc1)N1CCN(c2cccc(Cl)c2)CC1	·	-3	·	7	103*
O=C(c1ccco1)N1CCN(C(=O)C2Cc3ccccc3CN2S(=O)(=O)c2ccc(F)cc2)CC1 (stereo not drawn)	·	4	·	-9	-3
COc1ccccc1CNc1ncnc2c1nnn2Cc1ccccc1	·	-8	·	-9	126*
Cc1cc(C)n(C(=O)c2ccc([N+](=O)[O-])cc2N)n1	1	-10	2	44*	0
CCSC1=N/C(=C\c2ccc3c(c2)OCO3)C(=O)S1	·	3	·	3	97*
Cc1cc(Cl)ccc1NC(=S)N1CCN(C(=O)C2CCCO2)CC1 (stereo not drawn)	·	8	·	·	·
SMILES	ERAP1 inh	Rtt109 HAT inh	S100A4 inh HTS	PGC1a acetyl inh	C2C12 statin
C[C@H](CO)N1C[C@H](C)[C@@H](CN(C)C(=O)NC2CCCCC2)OCCCC[C@H](C)Oc2ccc(NC(=O)Nc3ccccc3)cc2C1=O	0	·	1	-2	·
CC=Cc1ccc2n(c1=O)C[C@H]1[C@H](CO)[C@@H](C(=O)NCC3CC3)[C@@H]2N1Cc1ccccc1 (mixture of isomers)	-2	·	3	·	-1
COc1ccc(CNC(=O)C(C#N)c2nc3ccccc3nc2N2CCCC2)cc1 (stereo not drawn)	·	-11	·	3	17
CCCC[C@@]1(C2CCCC2)Cc2cc(OCC(=O)O)c(Cl)c(Cl)c2C1=O	1	-2	0	95*	-2
C[C@H]1CN([C@@H](C)CO)C(=O)Cc2cc(NS(=O)(=O)c3cccs3)ccc2O[C@@H]1CN(C)C(=O)Nc1ccc(F)cc1	-2	·	-9	-7	-26
COC(=O)c1cn(CC(=O)N2C(C)CCCC2C)c2ccccc12 (stereo not drawn)	·	9	·	1	105*
Cc1[nH]c2ccccc2c1C(=O)CN1C(=O)C(=O)N(CCC2=CCCCC2)C1=O	0	-1	-2	·	1
NC1=NC(=Nc2ccccc2)c2ccccc21	·	-1	·	11	134*
CN1C2CCC1/C(=C\c1ccc(F)cc1)C(=O)/C2=C/c1ccc(F)cc1	·	2	·	·	·
O=c1[nH]c(=S)[nH]c2sccc12	50*	7	6	-20	·
CCC(C(=O)Nc1ccccc1-c1ccccc1)c1ccccc1 (stereo not drawn)	-2	-8	0	-10	113*
CCCCNc1oc(-c2cccs2)nc1S(=O)(=O)c1ccccc1	·	-7	·	-7	131*
CCn1cnc2c1c(=O)n(CC(=O)NCC(F)(F)F)c(=O)n2Cc1ccccc1	58*	-2	-6	7	-13
CCOC(=O)c1nn(-c2ccc(F)cc2)c(C)c1C(C)=O	·	4	·	1	74*
O=C(C[C@H]1CC[C@@H](NC(=O)C2CC2)[C@H](CO)O1)Nc1ccccc1	-1	·	28	0	-4
COC(=O)CCC(=O)Nc1sc(C)c(C)c1C(N)=O	·	4	·	1	111*
COc1ccc(CN(C)C[C@H]2Oc3c(NC(=O)NC(C)C)cccc3C(=O)N([C@H](C)CO)C[C@H]2C)cc1	-2	·	107*	0	-7
Cc1noc(C)c1S(=O)(=O)Nc1ccc2c(c1)CC(=O)N([C@@H](C)CO)C[C@@H](C)[C@@H](CN(C)C(=O)NC1CCCCC1)O2	1	·	6	-1	33
COc1ccc(N=Cc2c(O)[nH]c3ccccc23)cc1	·	-1	·	1	16
Cc1ccc(NC2=C/C(=N\S(=O)(=O)c3cccs3)c3ccccc3C2=O)c(C)c1	·	-9	·	93*	·

Source: PubChem BioAssay (Broad Institute)
